Measured values published in the M2OR odorant receptor database.
Residue numbers refer to the chain shown, from its start.

Key:
Conditions in all cases: stereoisomer not certain
OR2C3 (Homo sapiens) = target: T1, OR2C3 (Homo sapiens) (UniProt Q8N628)
T1 sequence (whole entry): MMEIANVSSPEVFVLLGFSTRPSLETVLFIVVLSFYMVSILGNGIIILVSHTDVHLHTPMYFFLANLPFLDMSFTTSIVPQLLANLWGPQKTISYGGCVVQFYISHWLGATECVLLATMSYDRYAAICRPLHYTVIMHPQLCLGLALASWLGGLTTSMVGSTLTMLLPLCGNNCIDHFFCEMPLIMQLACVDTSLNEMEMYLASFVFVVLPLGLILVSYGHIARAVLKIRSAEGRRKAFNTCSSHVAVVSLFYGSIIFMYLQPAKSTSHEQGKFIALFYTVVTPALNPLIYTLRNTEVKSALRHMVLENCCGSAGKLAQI
How it was run: (§1)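 Assay methods differ from source to source, frequently being transient luciferase assays in mammalian cell lines. For each receptor–molecule pair, the label responsive (active) applies when the original authors judged the measured signal statistically different from baseline, and non-responsive (inactive) applies otherwise.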

OR2B3 (Homo sapiens) = target: T2, OR2B3 (Homo sapiens) (UniProt O76000)
T2 sequence (whole entry): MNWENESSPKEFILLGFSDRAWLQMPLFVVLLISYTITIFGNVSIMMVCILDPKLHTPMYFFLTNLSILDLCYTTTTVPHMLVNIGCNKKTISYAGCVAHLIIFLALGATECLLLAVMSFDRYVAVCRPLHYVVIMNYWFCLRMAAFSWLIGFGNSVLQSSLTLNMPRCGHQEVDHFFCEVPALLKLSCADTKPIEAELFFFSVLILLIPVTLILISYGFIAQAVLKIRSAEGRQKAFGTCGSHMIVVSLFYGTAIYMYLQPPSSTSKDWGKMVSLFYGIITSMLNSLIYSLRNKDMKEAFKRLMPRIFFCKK
How it was run: as §1

OR2B6 (Homo sapiens) = target: T3, OR2B6 (Homo sapiens) (UniProt P58173)
T3 sequence (whole entry): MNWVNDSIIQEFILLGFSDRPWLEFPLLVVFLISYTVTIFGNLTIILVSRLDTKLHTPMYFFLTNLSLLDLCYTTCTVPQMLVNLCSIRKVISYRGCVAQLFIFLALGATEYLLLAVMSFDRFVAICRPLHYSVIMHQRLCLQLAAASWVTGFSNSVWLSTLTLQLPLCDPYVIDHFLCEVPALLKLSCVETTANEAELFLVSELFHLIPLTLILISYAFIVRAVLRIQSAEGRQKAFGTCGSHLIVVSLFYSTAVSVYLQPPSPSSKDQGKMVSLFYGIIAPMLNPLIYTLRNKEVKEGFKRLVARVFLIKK
How it was run: as §1

OR2BB [1] = test system: T4, OR2BB
T4 sequence (whole entry): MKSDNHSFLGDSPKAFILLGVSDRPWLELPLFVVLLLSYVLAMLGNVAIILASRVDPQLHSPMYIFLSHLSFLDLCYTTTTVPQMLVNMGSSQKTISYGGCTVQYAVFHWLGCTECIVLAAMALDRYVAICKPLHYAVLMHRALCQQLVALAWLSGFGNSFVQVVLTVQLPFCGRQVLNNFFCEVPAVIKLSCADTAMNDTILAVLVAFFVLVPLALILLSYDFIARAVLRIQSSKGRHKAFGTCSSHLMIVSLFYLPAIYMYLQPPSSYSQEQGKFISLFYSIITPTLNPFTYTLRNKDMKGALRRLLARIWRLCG
How it was run: as §1

OR2BB [2] = test system: T5, OR2BB; remark: listed apart in the source
T5 sequence (whole entry): T4 sequence (whole entry) with D223G
How it was run: as §1

OR2C1 (Homo sapiens) = target: T6, OR2C1 (Homo sapiens) (UniProt O95371)
T6 sequence (whole entry): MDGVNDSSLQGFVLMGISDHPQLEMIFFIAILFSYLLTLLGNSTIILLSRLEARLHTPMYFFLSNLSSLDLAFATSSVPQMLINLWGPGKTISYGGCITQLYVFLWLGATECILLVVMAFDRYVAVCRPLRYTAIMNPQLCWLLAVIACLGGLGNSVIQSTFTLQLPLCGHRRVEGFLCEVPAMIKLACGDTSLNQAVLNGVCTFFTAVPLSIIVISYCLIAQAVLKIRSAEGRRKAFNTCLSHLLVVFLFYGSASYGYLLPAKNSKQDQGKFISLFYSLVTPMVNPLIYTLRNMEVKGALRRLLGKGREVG
How it was run: as §1

OR2C1 [3] = test system: T7, OR2C1
T7 sequence (whole entry): T6 sequence (whole entry) with C149W
How it was run: as §1

OR2C3 [4] = test system: T8, OR2C3
T8 sequence (whole entry): T1 sequence (whole entry) with T20A, P68S, L289V
How it was run: as §1

OR2C3 [5] = test system: T9, OR2C3; remark: listed apart in the source
T9 sequence (whole entry): T1 sequence (whole entry) with P68S
How it was run: as §1

OR2D2 (Homo sapiens) = target: T10, OR2D2 (Homo sapiens) (UniProt Q9H210)
T10 sequence (whole entry): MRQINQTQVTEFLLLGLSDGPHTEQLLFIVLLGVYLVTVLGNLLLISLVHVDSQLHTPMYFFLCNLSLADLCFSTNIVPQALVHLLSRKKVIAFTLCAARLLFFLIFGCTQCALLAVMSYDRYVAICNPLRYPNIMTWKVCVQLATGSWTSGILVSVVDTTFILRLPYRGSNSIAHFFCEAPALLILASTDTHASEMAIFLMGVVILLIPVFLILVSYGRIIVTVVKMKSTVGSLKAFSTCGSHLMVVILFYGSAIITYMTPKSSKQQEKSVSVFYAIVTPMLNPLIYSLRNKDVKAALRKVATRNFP
How it was run: as §1

OR2D2 S148P I163T M202T = test system: T11, OR2D2 S148P I163T M202T
T11 sequence (whole entry): T10 sequence (whole entry) with S148P, I163T, M202T
How it was run: as §1

OR2D3 (Homo sapiens) = target: T12, OR2D3 (Homo sapiens) (UniProt Q8NGH3)
T12 sequence (whole entry): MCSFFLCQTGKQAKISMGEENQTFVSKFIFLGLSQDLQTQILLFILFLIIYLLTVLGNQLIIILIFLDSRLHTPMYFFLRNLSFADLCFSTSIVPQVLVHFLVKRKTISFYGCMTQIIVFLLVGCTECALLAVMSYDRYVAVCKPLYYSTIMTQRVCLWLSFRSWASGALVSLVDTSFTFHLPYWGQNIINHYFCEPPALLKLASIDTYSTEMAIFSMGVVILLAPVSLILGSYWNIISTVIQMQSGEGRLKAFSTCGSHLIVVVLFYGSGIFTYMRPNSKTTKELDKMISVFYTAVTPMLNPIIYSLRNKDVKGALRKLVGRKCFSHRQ
How it was run: as §1

OR2D3 R155W = test system: T13, OR2D3 R155W
T13 sequence (whole entry): T12 sequence (whole entry) with R155W
How it was run: as §1

OR2BB [6] = test system: T14, OR2BB; remark: listed apart in the source
T14 sequence (whole entry): T4 sequence (whole entry) with D223G, T293I, D300G
How it was run: as §1

OR2BB [7] = test system: OR2BB; remark: listed apart in the source
How it was run: as §1
Target sequence in this assay (as listed by the source): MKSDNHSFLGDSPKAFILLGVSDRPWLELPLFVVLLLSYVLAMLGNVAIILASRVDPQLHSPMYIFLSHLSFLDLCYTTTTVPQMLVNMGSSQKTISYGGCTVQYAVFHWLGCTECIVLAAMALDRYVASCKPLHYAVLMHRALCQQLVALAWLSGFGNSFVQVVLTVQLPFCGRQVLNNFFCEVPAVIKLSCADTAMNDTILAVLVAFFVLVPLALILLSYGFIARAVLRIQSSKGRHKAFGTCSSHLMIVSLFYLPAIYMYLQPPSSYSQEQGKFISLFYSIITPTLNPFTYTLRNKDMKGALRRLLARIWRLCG

OR2C1 [8] = test system: T15, OR2C1; remark: listed apart in the source
T15 sequence (whole entry): T6 sequence (whole entry) with G16S, C149W, C169Y, R229H
How it was run: as §1

Measured: odorant receptor agonist call

CCCCCCC=CCCC=O
inactive: OR2C3 (Homo sapiens)

CCC1OC(=O)C(O)=C1C (configuration not stated)
not listed: OR2C3 (Homo sapiens) | OR2BB [6] | OR2BB [7] | OR2C1 [8]
inactive: all other assays above

CC(C)=CCCC(C)CCO (configuration not stated)
inactive: OR2C1 (Homo sapiens)

O=c1ccc2ccccc2o1
active: OR2BB [6] | OR2BB [2]
inactive: OR2BB [1] | OR2BB [7] | OR2C1 (Homo sapiens)

O=C(c1ccccc1)c1ccccc1
inactive: OR2C1 (Homo sapiens)

CC(C)=CCCC(C)=CCO
inactive: OR2B3 (Homo sapiens) | OR2C1 (Homo sapiens)

CCCCCO
inactive: OR2C1 (Homo sapiens)

CCCCCC(S)C(C)CO (configuration not stated)
inactive: OR2B3 (Homo sapiens) | OR2B6 (Homo sapiens) | OR2C1 (Homo sapiens) | OR2C3 (Homo sapiens) | OR2D2 (Homo sapiens) | OR2D3 (Homo sapiens)

c1ccc2ncccc2c1
active: OR2BB [6] | OR2BB [2]
inactive: OR2BB [1] | OR2BB [7]

Cc1cnc(C)c(C)n1
not listed: OR2C3 (Homo sapiens) | OR2BB [6] | OR2BB [7] | OR2C1 [8]
inactive: all other assays above

CCCC(S)CCOC(C)=O (configuration not stated)
not listed: OR2C3 (Homo sapiens) | OR2BB [6] | OR2BB [7] | OR2C1 [8]
inactive: all other assays above

CC(=O)Oc1ccccc1
inactive: OR2C1 (Homo sapiens)

c1coc(CSSCc2ccco2)c1
inactive: OR2C1 [3] | OR2C1 [8]
active: OR2BB [6] | OR2BB [2]

CCC(C(=O)O)c1ccccc1 (configuration not stated)
inactive: OR2C1 (Homo sapiens)

CCCCCCC(C)=O
inactive: OR2C1 (Homo sapiens)

CCC(S)C(C)CO (configuration not stated)
inactive: OR2B3 (Homo sapiens) | OR2B6 (Homo sapiens) | OR2C1 (Homo sapiens) | OR2C3 (Homo sapiens) | OR2D2 (Homo sapiens) | OR2D3 (Homo sapiens)

CCCCC(S)C(C)CO (configuration not stated)
inactive: OR2B3 (Homo sapiens) | OR2B6 (Homo sapiens) | OR2C1 (Homo sapiens) | OR2C3 (Homo sapiens) | OR2D2 (Homo sapiens) | OR2D3 (Homo sapiens)

O=C1CCOc2ccccc21
inactive: OR2C1 (Homo sapiens)
